ChEMBL document CHEMBL1142195, “A novel nonnucleoside analogue that inhibits human immunodeficiency virus type 1 isolates resistant to current nonnucleoside reverse transcriptase inhibitors” (Antimicrob Agents Chemother, 2007)

Legend:
Type in all cases: functional, organism-based
[1] = test system: Human immunodeficiency virus 1; test: Antiviral activity against HIV1 isolate with RT K103N-K101Q-P225H mutation
Method in brief: (§1)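 VSV-G-pseudotyped pNL4-3.Luc.R−E− molecular clones carrying the RT mutations, single-round infection of HeLa-JC53 cells (15,000/well) at MOI 0.03. Compounds serially diluted 1:4 in DMSO then in phenol red-free DMEM with 2% FBS, final DMSO 0.2%. Incubated 48 h at 37°C, 5% CO2. Luciferase read-out by chemiluminescence gives the EC50. Fold change is relative to wt virus, mean of two tests.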

[2] = test system: Human immunodeficiency virus 1; test: Antiviral activity against HIV1 isolate with RT G190S mutation; method in brief: as §1
[3] = test system: Human immunodeficiency virus 1; test: Antiviral activity against HIV1 isolate with RT K103N mutation; method in brief: as §1
[4] = test system: Human immunodeficiency virus 1; test: Antiviral activity against HIV1 isolate with RT K103N-Y181C mutation; method in brief: as §1
[5] = test system: Human immunodeficiency virus 1; test: Antiviral activity against HIV1 isolate with RT K103N-V108I-P225H mutation; method in brief: as §1
[6] = test system: Human immunodeficiency virus 1; test: Antiviral activity against HIV1 isolate with RT K103N-P225H mutation; method in brief: as §1
[7] = test system: Human immunodeficiency virus 1; test: Antiviral activity against HIV1 isolate with RT K101E mutant; method in brief: as §1
[8] = test system: Human immunodeficiency virus 1; test: Antiviral activity against HIV1 isolate with RT Y188L mutation; method in brief: as §1
[9] = test system: Human immunodeficiency virus 1; test: Antiviral activity against HIV1 isolate with RT Y181C mutation; method in brief: as §1
[10] = test system: Human immunodeficiency virus 1; test: Antiviral activity against HIV1 isolate with RT K103N-Y188L mutation; method in brief: as §1
[11] = test system: Human immunodeficiency virus 1; test: Antiviral activity against HIV1 isolate with RT V106I mutation; method in brief: as §1
[12] = test system: Human immunodeficiency virus 1; test: Antiviral activity against HIV1 isolate with RT G190A mutation; method in brief: as §1
[13] = test system: Human immunodeficiency virus 1; test: Antiviral activity against HIV1 isolate with RT A98G mutation; method in brief: as §1
[14] = test system: Human immunodeficiency virus 1; test: Antiviral activity against HIV1 isolate with RT K103N-F227L mutation; method in brief: as §1
[15] = test system: Human immunodeficiency virus 1; test: Antiviral activity against HIV1 isolate V106I-Y188L mutant
[16] = test system: Human immunodeficiency virus 1; test: Antiviral activity against HIV1 isolate with RT K103N-L100I mutation; method in brief: as §1
[17] = test system: Human immunodeficiency virus 1; test: Antiviral activity against HIV1 isolate with RT K103N-V108I mutation; method in brief: as §1
[18] = test system: Human immunodeficiency virus 1; test: Antiviral activity against HIV1 isolate with RT K103N-K101Q mutation; method in brief: as §1
[19] = test system: Human immunodeficiency virus 1; test: Antiviral activity against wild type HIV1
[20] = test system: Human immunodeficiency virus 1; test: Antiviral activity against HIV1 isolate with RT K103N-V108I-A98G mutation; method in brief: as §1

Q: Which results are given for O=C1Nc2ccc(Cl)cc2[C@@](C#CC2CC2)(C(F)(F)F)O1 [EFAVIRENZ]?
A: EC50 [1]: 78.4 nM; EC50 [2]: 14.3 nM; EC50 [3]: 2.73 nM; EC50 [4]: 4.24 nM; EC50 [5]: 77.1 nM; EC50 [6]: 34.9 nM; EC50 [7]: 0.74 nM; EC50 [8]: 24.4 nM; EC50 [9]: 0.33 nM; EC50 [10]: > 2500 nM; EC50 [11]: 0.27 nM; EC50 [12]: 0.48 nM; EC50 [13]: 0.64 nM; EC50 [14]: 2.26 nM; EC50 [15]: 136 nM; EC50 [16]: 258 nM; EC50 [17]: 8.63 nM; EC50 [18]: 12.7 nM; EC50 [19]: 0.17 nM; EC50 [20]: 67.9 nM
